According to PMC9217999 (Targeted Oncology, 2022):
“Also recorded” adds a separate entry of the source.

Test: Safety and tolerability in iMATRIX-cobi Phase I/II study
Assay type: in vivo, human
Procedure, shortened: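 Patients aged 6 months to <30 years with relapsed/refractory solid tumors with MAPK pathway involvement. Oral test compound (20-mg tablet or suspension, with/without food) on Days 1–21 of 28-day cycles. Cumulative weekly weight-based dose rounded to 20 mg, capped at 60 mg/day. Rolling 6 escalation in cohorts of 3–6. Eye exams including OCT at baseline, cycle 1 Days 8/15, and each later cycle Day 1. All dosed patients evaluated.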

[1] = Dose escalation suspension (n = 26)
[2] = Dose escalation tablet (n = 18)

## O=C(c1ccc(F)c(F)c1Nc1ccc(I)cc1F)N1CC(O)([C@@H]2CCCCN2)C1 [cobimetinib]
0.6 mg/kg suspension
  DLTs (events): grade 1 chorioretinopathy
1.0 mg/kg tablet
  DLTs (events): grade 3 headache; also recorded: grade 2 retinal detachment
1.33 mg/kg suspension
  DLTs (events): grade 4 chorioretinopathy; also recorded: grade 1 serous retinal detachment
[1]
  Any treatment-related AE, G1: 6 (23) n (%)
  Any treatment-related AE, G2: 12 (46) n (%)
  Any treatment-related AE, G3: 4 (15) n (%)
  Any treatment-related AE, G4: 1 (4) n (%)
  Treatment-related AE: ALT increased, G1: 1 (4) n (%)
  Treatment-related AE: ALT increased, G2: 0 n (%)
  Treatment-related AE: ALT increased, G3: 1 (4) n (%)
  Treatment-related AE: ALT increased, G4: 0 n (%)
  Treatment-related AE: AST increased, G1: 1 (4) n (%)
  Treatment-related AE: AST increased, G2: 0 n (%)
  Treatment-related AE: AST increased, G3: 1 (4) n (%)
  Treatment-related AE: AST increased, G4: 0 n (%)
  Treatment-related AE: Abdominal pain, G1: 2 (8) n (%)
  Treatment-related AE: Abdominal pain, G2: 2 (8) n (%)
  Treatment-related AE: Abdominal pain, G3: 0 n (%)
  Treatment-related AE: Abdominal pain, G4: 0 n (%)
  Treatment-related AE: Anemia, G1: 1 (4) n (%)
  Treatment-related AE: Anemia, G2: 0 n (%)
  Treatment-related AE: Anemia, G3: 0 n (%)
  Treatment-related AE: Anemia, G4: 0 n (%)
  Treatment-related AE: Asthenia, G1: 0 n (%)
  Treatment-related AE: Asthenia, G2: 0 n (%)
  Treatment-related AE: Asthenia, G3: 0 n (%)
  Treatment-related AE: Asthenia, G4: 0 n (%)
  Treatment-related AE: Blood CPK increased, G1: 2 (8) n (%)
  Treatment-related AE: Blood CPK increased, G2: 1 (4) n (%)
  Treatment-related AE: Blood CPK increased, G3: 1 (4) n (%)
  Treatment-related AE: Blood CPK increased, G4: 0 n (%)
  Treatment-related AE: Chorioretinopathy, G1: 1 (4) n (%)
  Treatment-related AE: Chorioretinopathy, G2: 0 n (%)
  Treatment-related AE: Chorioretinopathy, G3: 0 n (%)
  Treatment-related AE: Chorioretinopathy, G4: 1 (4) n (%)
  Treatment-related AE: Constipation, G1: 1 (4) n (%)
  Treatment-related AE: Constipation, G2: 0 n (%)
  Treatment-related AE: Constipation, G3: 0 n (%)
  Treatment-related AE: Constipation, G4: 0 n (%)
  Treatment-related AE: Decreased appetite, G1: 2 (8) n (%)
  Treatment-related AE: Decreased appetite, G2: 0 n (%)
  Treatment-related AE: Decreased appetite, G3: 0 n (%)
  Treatment-related AE: Decreased appetite, G4: 0 n (%)
  Treatment-related AE: Dermatitis acneiform, G1: 4 (15) n (%)
  Treatment-related AE: Dermatitis acneiform, G2: 1 (4) n (%)
  Treatment-related AE: Dermatitis acneiform, G3: 1 (4) n (%)
  Treatment-related AE: Dermatitis acneiform, G4: 0 n (%)
  Treatment-related AE: Diarrhea, G1: 2 (8) n (%)
  Treatment-related AE: Diarrhea, G2: 7 (27) n (%)
  Treatment-related AE: Diarrhea, G3: 0 n (%)
  Treatment-related AE: Diarrhea, G4: 0 n (%)
  Treatment-related AE: Dry skin, G1: 4 (15) n (%)
  Treatment-related AE: Dry skin, G2: 0 n (%)
  Treatment-related AE: Dry skin, G3: 1 (4) n (%)
  Treatment-related AE: Dry skin, G4: 0 n (%)
  Treatment-related AE: Encephalopathy, G1: 0 n (%)
  Treatment-related AE: Encephalopathy, G2: 0 n (%)
  Treatment-related AE: Encephalopathy, G3: 0 n (%)
  Treatment-related AE: Encephalopathy, G4: 0 n (%)
  Treatment-related AE: Erythema, G1: 2 (8) n (%)
  Treatment-related AE: Erythema, G2: 0 n (%)
  Treatment-related AE: Erythema, G3: 0 n (%)
  Treatment-related AE: Erythema, G4: 0 n (%)
  Treatment-related AE: Fatigue, G1: 6 (23) n (%)
  Treatment-related AE: Fatigue, G2: 0 n (%)
  Treatment-related AE: Fatigue, G3: 0 n (%)
  Treatment-related AE: Fatigue, G4: 0 n (%)
  Treatment-related AE: Headache, G1: 3 (12) n (%)
  Treatment-related AE: Headache, G2: 2 (8) n (%)
  Treatment-related AE: Headache, G3: 0 n (%)
  Treatment-related AE: Headache, G4: 0 n (%)
  Treatment-related AE: Nausea, G1: 4 (15) n (%)
  Treatment-related AE: Nausea, G2: 0 n (%)
  Treatment-related AE: Nausea, G3: 0 n (%)
  Treatment-related AE: Nausea, G4: 0 n (%)
  Treatment-related AE: Paronychia, G1: 2 (8) n (%)
  Treatment-related AE: Paronychia, G2: 1 (4) n (%)
  Treatment-related AE: Paronychia, G3: 1 (4) n (%)
  Treatment-related AE: Paronychia, G4: 0 n (%)
  Treatment-related AE: Rash, G1: 2 (8) n (%)
  Treatment-related AE: Rash, G2: 0 n (%)
  Treatment-related AE: Rash, G3: 0 n (%)
  Treatment-related AE: Rash, G4: 0 n (%)
  Treatment-related AE: Transaminases increased, G1: 0 n (%)
  Treatment-related AE: Transaminases increased, G2: 0 n (%)
  Treatment-related AE: Transaminases increased, G3: 1 (4) n (%)
  Treatment-related AE: Transaminases increased, G4: 0 n (%)
  Treatment-related AE: Vomiting, G1: 2 (8) n (%)
  Treatment-related AE: Vomiting, G2: 0 n (%)
  Treatment-related AE: Vomiting, G3: 0 n (%)
  Treatment-related AE: Vomiting, G4: 0 n (%)
  Treatment-related AE: Weight increased, G1: 0 n (%)
  Treatment-related AE: Weight increased, G2: 0 n (%)
  Treatment-related AE: Weight increased, G3: 0 n (%)
  Treatment-related AE: Weight increased, G4: 0 n (%)
[2]
  Any treatment-related AE, G1: 7 (39) n (%)
  Any treatment-related AE, G2: 5 (28) n (%)
  Any treatment-related AE, G3: 4 (22) n (%)
  Any treatment-related AE, G4: 0 n (%)
  Treatment-related AE: ALT increased, G1: 1 (6) n (%)
  Treatment-related AE: ALT increased, G2: 0 n (%)
  Treatment-related AE: ALT increased, G3: 0 n (%)
  Treatment-related AE: ALT increased, G4: 0 n (%)
  Treatment-related AE: AST increased, G1: 1 (6) n (%)
  Treatment-related AE: AST increased, G2: 0 n (%)
  Treatment-related AE: AST increased, G3: 0 n (%)
  Treatment-related AE: AST increased, G4: 0 n (%)
  Treatment-related AE: Abdominal pain, G1: 4 (22) n (%)
  Treatment-related AE: Abdominal pain, G2: 0 n (%)
  Treatment-related AE: Abdominal pain, G3: 0 n (%)
  Treatment-related AE: Abdominal pain, G4: 0 n (%)
  Treatment-related AE: Anemia, G1: 1 (6) n (%)
  Treatment-related AE: Anemia, G2: 0 n (%)
  Treatment-related AE: Anemia, G3: 0 n (%)
  Treatment-related AE: Anemia, G4: 0 n (%)
  Treatment-related AE: Asthenia, G1: 0 n (%)
  Treatment-related AE: Asthenia, G2: 0 n (%)
  Treatment-related AE: Asthenia, G3: 0 n (%)
  Treatment-related AE: Asthenia, G4: 0 n (%)
  Treatment-related AE: Blood CPK increased, G1: 0 n (%)
  Treatment-related AE: Blood CPK increased, G2: 1 (6) n (%)
  Treatment-related AE: Blood CPK increased, G3: 0 n (%)
  Treatment-related AE: Blood CPK increased, G4: 0 n (%)
  Treatment-related AE: Chorioretinopathy, G1: 0 n (%)
  Treatment-related AE: Chorioretinopathy, G2: 0 n (%)
  Treatment-related AE: Chorioretinopathy, G3: 0 n (%)
  Treatment-related AE: Chorioretinopathy, G4: 0 n (%)
  Treatment-related AE: Constipation, G1: 3 (17) n (%)
  Treatment-related AE: Constipation, G2: 0 n (%)
  Treatment-related AE: Constipation, G3: 0 n (%)
  Treatment-related AE: Constipation, G4: 0 n (%)
  Treatment-related AE: Decreased appetite, G1: 2 (11) n (%)
  Treatment-related AE: Decreased appetite, G2: 0 n (%)
  Treatment-related AE: Decreased appetite, G3: 1 (6) n (%)
  Treatment-related AE: Decreased appetite, G4: 0 n (%)
  Treatment-related AE: Dermatitis acneiform, G1: 0 n (%)
  Treatment-related AE: Dermatitis acneiform, G2: 0 n (%)
  Treatment-related AE: Dermatitis acneiform, G3: 0 n (%)
  Treatment-related AE: Dermatitis acneiform, G4: 0 n (%)
  Treatment-related AE: Diarrhea, G1: 8 (44) n (%)
  Treatment-related AE: Diarrhea, G2: 1 (6) n (%)
  Treatment-related AE: Diarrhea, G3: 0 n (%)
  Treatment-related AE: Diarrhea, G4: 0 n (%)
  Treatment-related AE: Dry skin, G1: 2 (11) n (%)
  Treatment-related AE: Dry skin, G2: 2 (11) n (%)
  Treatment-related AE: Dry skin, G3: 0 n (%)
  Treatment-related AE: Dry skin, G4: 0 n (%)
  Treatment-related AE: Encephalopathy, G1: 0 n (%)
  Treatment-related AE: Encephalopathy, G2: 0 n (%)
